One experiment has as its system MOLT-4. Briefly: Evaluated for the inhibition of tumor cell growth of Human T-Lymphocyte cells (Molt4/C8). It counts as functional, cell-based. In outline: (§1)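 Proliferation of the murine (L1210/0, FM3A/0) and human T-lymphoblast (Molt4/C8, CEM/0) lines was measured following the procedure originally described for mouse L1210 cells. IC50 is the concentration, in µg/mL, that inhibits tumour cell proliferation by 50%.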

In a further experiment the test system is CCRF-CEM. Put plainly: Evaluated for the inhibition of tumor cell growth of Human T-Lymphocyte cells (CEM/0). Type of experiment: functional, cell-based. The gist of the method:
as §1

In the next experiment the test system is FM3A. Put plainly: Evaluated for the inhibition of tumor cell growth of murine mammary carcinoma malignant tumor cell line (FM3A/0). Type of experiment: functional, cell-based. The note with it: Mus musculus. In outline:
as §1

Experiment [1] concerns HEL. Briefly: Evaluated for minimum cytotoxic concentration that causes a microscopically detectable alteration of normal HEL cell morphology. Type of experiment: functional. The settings on record: Homo sapiens. The gist of the method: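 HEL fibroblast cultures were examined by microscope. MCC is the lowest concentration, in µg/mL, that causes a detectable change in normal cell morphology.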

The subject of experiment [2] is HEL. Put plainly: Evaluated for cytotoxic concentration required to reduce normal human embryonic lung (fibroblast) HEL cell growth by 50%. It counts as functional. The gist of the method: (§2)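 Normal human embryonic lung fibroblasts (HEL) were grown with compound. CC50 is the concentration, in µg/mL, that reduces HEL cell growth by 50%.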
Another experiment concerns L1210. Put plainly: Evaluated for the inhibition of tumor cell growth of murine leukemia malignant tumor cell line (L1210/0). Type of experiment: functional, cell-based. The settings on record: Mus musculus. In outline: as §1
For experiment [3], the system named is HEL. Put plainly: Evaluated for cytotoxic concentration required to reduce normal human embryonic lung (fibroblast) (HEL) cell growth by 50%. Type of experiment: functional. In outline:
as §2

The next experiment relates to MEF. Put plainly: Evaluated for cytotoxicity against murine embryo fibroblasts (MEF). Type of experiment: functional, Mus musculus. The gist of the method:
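Murine embryo fibroblasts (MEF) were tested for inhibition of proliferation following the method originally described for mouse L1210 cells. Values are given as cytotoxic concentrations in µg/mL.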

Molecules are shown by their SMILES. Converted amounts (≈) assume the structure as drawn. Where only a bound is given, the exact number is not on record here.

Take `O=C1OC(C(O)Cn2ccc(=O)[nH]c2=O)C(OCc2ccccc2)=C1OCc1ccccc1` (stereo not drawn): the IC50 (as a rule, the concentration needed to halve the response being measured) amounted to 67.8 µg/mL (≈ 151 µM) with MOLT-4, 68.6 µg/mL (≈ 152 µM) with CCRF-CEM, 74.1 µg/mL (≈ 165 µM) in the experiment on FM3A and 70.8 µg/mL (≈ 157 µM) with L1210. This compound also displayed an MCC in the experiment with HEL [1] greater than 50 µg/mL. In addition, the CC50 (commonly the concentration at which the toxic effect on the cells reaches its halfway point) in the experiment with HEL [2] was greater than 50 µg/mL.

For `O=C1O/C(=C\Cn2cc(C(F)(F)F)c(=O)[nH]c2=O)C(O)=C1O`, the IC50 in the experiment with MOLT-4 is greater than 200 µg/mL; in the experiment on CCRF-CEM it was greater than 200 µg/mL; in the experiment on FM3A, 162 µg/mL (≈ 506 µM); in the experiment on L1210 it was 76.1 µg/mL (≈ 238 µM). Further, the CC50 in the experiment on HEL [3] is greater than 50 µg/mL. In addition, in the experiment on HEL [1], the MCC is greater than 50 µg/mL.

For `O=C1OC(C(O)Cn2cc(F)c(=O)[nH]c2=O)C(OCc2ccccc2)=C1OCc1ccccc1` (stereo not drawn), the IC50 amounted to 81.2 µg/mL (≈ 173 µM) in the experiment with MOLT-4, 74 µg/mL (≈ 158 µM) in the experiment on CCRF-CEM, 52.2 µg/mL (≈ 111 µM) in the experiment on FM3A and 65.6 µg/mL (≈ 140 µM) with L1210. In the experiment on HEL [1], this compound came in with an MCC of 50 µg/mL. This compound came in with a CC50 in the experiment with HEL [2] of 33.4 µg/mL (≈ 71.3 µM).

With `O=c1[nH]c(=O)n([C@H]2C[C@H](O)[C@@H](CO)O2)cc1F` [FLOXURIDINE], the IC50 in the experiment with MOLT-4 is 2.6 µg/mL (≈ 10.6 µM); with CCRF-CEM, 0.003 µg/mL (≈ 0.0122 µM); with FM3A, 0.0008 µg/mL (≈ 0.00325 µM); in the experiment with L1210, 0.0003 µg/mL (≈ 0.00122 µM). For the same compound, the Cytotoxicity in the experiment with MEF amounted to 0.0001 µg/mL.

For the compound `O=c1[nH]cc(F)c(=O)[nH]1` [FLUOROURACIL], the IC50 in the experiment on MOLT-4 was found to be 2.9 µg/mL (≈ 22.3 µM); with CCRF-CEM, 1.2 µg/mL (≈ 9.23 µM); in the experiment on FM3A, 0.02 µg/mL (≈ 0.154 µM); with L1210, 0.04 µg/mL (≈ 0.308 µM). This compound also yielded a Cytotoxicity with MEF of 0.2 µg/mL.

Take `O=C1O/C(=C\Cn2cc(F)c(=O)[nH]c2=O)C(O)=C1O`: the IC50 with MOLT-4 came out at 31.8 µg/mL (≈ 118 µM); in the experiment with CCRF-CEM, 20.9 µg/mL (≈ 77.4 µM); in the experiment with FM3A, 0.78 µg/mL (≈ 2.89 µM); in the experiment with L1210 it was 1.4 µg/mL (≈ 5.18 µM). In addition, the Cytotoxicity in the experiment on MEF worked out at 0.92 µg/mL. In the experiment with HEL [3], this compound returned a CC50 of 23 µg/mL (≈ 85.1 µM). In the experiment with HEL [1], the MCC was greater than 50 µg/mL.

For the compound `O=C1OC(C(O)Cn2cc(C(F)(F)F)c(=O)[nH]c2=O)C(OCc2ccccc2)=C1OCc1ccccc1` (stereo not drawn), the 50% inhibitory concentration (IC50) in the experiment with MOLT-4 came out at 47.4 µg/mL (≈ 91.4 µM); in the experiment on CCRF-CEM it was 19 µg/mL (≈ 36.6 µM); in the experiment with FM3A it was 38.4 µg/mL (≈ 74.1 µM); with L1210, 26 µg/mL (≈ 50.2 µM). Besides, half-maximal cytotoxicity with HEL [3] (CC50) was put at 31.7 µg/mL (≈ 61.1 µM). In addition, the MCC in the experiment on HEL [1] was 50 µg/mL.

For `O=C1O/C(=C\Cn2ccc(=O)[nH]c2=O)C(OCc2ccccc2)=C1O`, the IC50 in the experiment with MOLT-4, in the experiment with CCRF-CEM, with FM3A and in the experiment on L1210 was greater than 200 µg/mL in each case. For the same compound, the CC50 with HEL [3] was greater than 50 µg/mL. The same compound showed an MCC with HEL [1] greater than 50 µg/mL.

With `O=C1O/C(=C\Cn2ccc(=O)[nH]c2=O)C(O)=C1O`, the IC50 in the experiment on MOLT-4, in the experiment on CCRF-CEM, in the experiment on FM3A and in the experiment on L1210 was greater than 200 µg/mL in each case. Besides, in the experiment on HEL [3], the CC50 is greater than 50 µg/mL. Also, in the experiment on HEL [1], the MCC was greater than 50 µg/mL.

The values above are taken from ChEMBL document CHEMBL1133596, “Synthesis and antitumor activities of novel pyrimidine derivatives of 2,3-O,O-dibenzyl-6-deoxy-L-ascorbic acid and 4,5-didehydro-5,6- dideoxy-L-ascorbic acid” (J Med Chem, 2000).
